From ChEMBL document CHEMBL2040763, “Waikialoid A suppresses hyphal morphogenesis and inhibits biofilm development in pathogenic Candida albicans” (J Nat Prod, 2012) come the findings set out here.

Series [1] relates to Candida albicans. In words: Antifungal activity against Candida albicans DAY185 assessed as lowest compound concentration causing =>80% reduction in cell viability after 48 hrs by XTT assay. In kind it is organism-based.
Series [2] relates to Candida albicans. In words: Antifungal activity against Candida albicans DAY185 assessed as inhibition of biofilm formation after 48 hrs by XTT assay. In kind it is functional, organism-based.
The test system of series [3] is MIA PaCa-2. In words: Cytotoxicity against human MIAPaCa2 after 24 hrs by MTT assay. The series is classed as cell-based. To be noted: MIA PaCa-2, 24 h. The method, boiled down:
(§1)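 MIA PaCa-2 cells, 10^4 per well, attached overnight at 37 °C, 5% CO2; compounds in DMSO added (final DMSO 1% by vol.), 24 h exposure; viability by MTT assay.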

The subject of series [4] is Candida albicans. In words: Antifungal activity against Candida albicans DAY185 assessed as inhibition of germ tube formation at 50 uM after 6 hrs by phase contrast microscopic analysis. In kind it is functional, organism-based. Put shortly:
(§2)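 BHI overnight cells washed, suspended in PBS, seeded 1×10^6 cells/well, 37 °C 1 h; non-adherent cells washed off; RPMI 1640 with 2% glucose plus compound in DMSO (1% by vol.), 37 °C up to 24 h; germ tubes/hyphae scored by phase contrast microscopy (×200) at 2.5, 6 and 24 h.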

In series [5] the test system is Candida albicans. In words: Antifungal activity against Candida albicans DAY185 assessed as inhibition of hyphae formation after 6 hrs by phase contrast microscopic analysis. In kind it is functional, organism-based. The method, boiled down: as §2
In series [6] the test system is Candida albicans. In words: Antifungal activity against Candida albicans DAY185 assessed as inhibition of hyphae formation at 50 uM after 6 hrs by phase contrast microscopic analysis. The series is classed as functional, organism-based. The method, boiled down: as §2
The test system of series [7] is Candida albicans. In words: Antifungal activity against Candida albicans DAY185 assessed as truncated hyphae formation at 50 uM after 24 hrs by phase contrast microscopic analysis. The series is classed as functional, organism-based. The method, boiled down:
as §2

Series [8] deals with Candida albicans. In words: Antifungal activity against Candida albicans DAY185 assessed as inhibition of biofilm formation at 0.2 to 100 uM administered 6 hrs after microbial seeding in 96-well microplate followed by 48 hrs incubation by XTT assay. The series is classed as functional, organism-based. Put shortly:
(§3)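 Time-of-addition variant of the biofilm assay: compound 100 to 0.2 μM added at -0.5, 0, 2, 4, 6 or 8 h after seeding in RPMI 1640/MOPS; at 48 h wells washed twice with PBS, biofilm quantified by XTT; triplicate in each of three trials; IC50 for 50% reduction of biofilm formation from curve fitting.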
For orientation: Tetrazolium assays rely on reduction of a dye to a coloured formazan, in cell work by metabolically active cells.

The subject of series [9] is Candida albicans. In words: Antifungal activity against Candida albicans DAY185 assessed as inhibition of biofilm formation at 0.2 to 100 uM administered 2 to 4 hrs after microbial seeding in 96-well microplate followed by 48 hrs incubation by XTT assay. The series is classed as functional, organism-based. The method, boiled down:
as §3

For series [10], the system named is MIA PaCa-2. In words: Cytotoxicity against human MIAPaCa2 up to 200 uM after 24 hrs by MTT assay. The conditions noted are these: mia paca-2, 24 h. In kind it is cell-based. The method, boiled down: as §1
In series [11] the test system is Candida albicans. In words: Antifungal activity against Candida albicans DAY185 assessed as inhibition of biofilm formation at 0.2 to 100 uM administered 8 hrs after microbial seeding in 96-well microplate followed by 48 hrs incubation by XTT assay. The series is classed as functional, organism-based. Put shortly:
as §3

The source made the active and inactive calls. The calls are words filed in the database; no cut-off is given here.

A word on the IC50: it is the concentration at which inhibition is half-maximal. As to `CC1(C)C=Cc2c(ccc3c2[N+]([O-])=C2C3=C[C@@]34NC(=O)[C@]5(CCCN5C3=O)C[C@H]4C2(C)C)O1` [AVRAINVILLAMIDE], the MIC in the series with Candida albicans [1] is greater than 200 µM. In addition, the half-inhibitory concentration (IC50) came to 43.3 µM in the series with Candida albicans [2] and 11.3 µM in the series on MIA PaCa-2 [3].
With `CC(C)=CCC/C(C)=C/CC/C(C)=C/CO` [FARNESOL], in the series on Candida albicans [1], the MIC was greater than 200 µM. Moreover, the IC50 in the series on Candida albicans [2] is 129 µM.
The like results for `CC1(C)C=Cc2c(ccc3c2NC(=O)[C@@]32C[C@@]34NC(=O)[C@]5(CCCN5C3=O)C[C@H]4C2(C)C)O1` [NOTOAMIDE B] were, in that order, greater than 200 µM and 109 µM.
For `CC1(C)C=Cc2c(ccc3c4c([nH]c23)C(C)(C)[C@@H]2C[C@]35CCCN3C(=O)[C@]2(NC5=O)[C@H]4O)O1` [NOTOAMIDE R], the MIC with Candida albicans [1] was greater than 200 µM. Also, the IC50 in the series on Candida albicans [2] turned out to be 97.3 µM.
Take `CC1(C)C=Cc2c(ccc3c2NC(=O)[C@@]32[C@H](O)[C@@]34NC(=O)[C@]5(CCCN5C3=O)C[C@H]4C2(C)C)O1` [SCLEROTIAMIDE]: the MIC in the series on Candida albicans [1] is greater than 200 µM. Also, the IC50 with Candida albicans [2] turned out to be 93.5 µM.
For `CC1(C)C=Cc2c(ccc3c4c([nH]c23)C(C)(C)[C@@H]2C[C@]35CCCN3C(=O)[C@@]2(C4)NC5=O)O1` [STEPHACIDIN A], the MIC with Candida albicans [1] was greater than 200 µM. The IC50 in the series with Candida albicans [2] was 55.2 µM.
As to `C/C=C/C=C/C=C/[C@H]1C[C@@H](O)CC(=O)[C@@H]1C` [WAIKIALIDE A], the inhibition entry with Candida albicans [4] and with Candida albicans [6] was “Active” each time. Besides, the MIC with Candida albicans [1] is greater than 200 µM. In addition, the inhibition result in the series with Candida albicans [5] was “Dose-dependent effect”. In addition, in the series with Candida albicans [2], the 50% inhibitory concentration (IC50) worked out at 32.4 µM. Further, the outcome with Candida albicans [7] was Active.
Regarding `C/C=C/C=C/C=C/[C@H]1C[C@@H](O)C[C@@H](O)[C@@H]1C` [WAIKIALIDE B], the MIC in the series on Candida albicans [1] was greater than 200 µM. For the same molecule, the IC50 with Candida albicans [2] came out at 97 µM.
With `CC1(C)C=Cc2c(ccc3c2[N+]([O-])=C2C(C)(C)[C@@H]4C[C@]56CCCN5C(=O)[C@]4(NC6=O)[C@H]4N5C(=O)[C@@]67CCCN6C(=O)[C@@]56[C@H](c5c([nH]c8c9c(ccc58)OC(C)(C)C=C9)C(C)(C)[C@@H]6C7)[C@]234)O1` [WAIKIALOID A], the inhibition entry with Candida albicans [8] and in the series on Candida albicans [11] was “inactive” throughout. The inhibition result in the series on Candida albicans [4], in the series on Candida albicans [6] and with Candida albicans [9] was “Active” in each case. The MIC with Candida albicans [1] is greater than 200 µM. Also, the inhibition result in the series with Candida albicans [5] and in the series on Candida albicans [2] was “Dose-dependent effect” each time. Moreover, the IC50 with Candida albicans [2] is 1.4 µM. Also, the Activity result in the series on MIA PaCa-2 [10] is recorded as “Non-toxic”. The result in the series with Candida albicans [7] was Active.
For the molecule `CC1(C)C=Cc2c(ccc3c2[N+]([O-])=C2C(C)(C)[C@@H]4C[C@]56CCCN5C(=O)[C@]4(NC6=O)[C@H]4N5C(=O)[C@@]67CCCN6C(=O)[C@@]56[C@@H]([C@]234)[C@]2(O)C(=[N+]([O-])c3c2ccc2c3C=CC(C)(C)O2)C(C)(C)[C@@H]6C7)O1` [WAIKIALOID B], the MIC in the series with Candida albicans [1] is greater than 200 µM. Moreover, the IC50 with Candida albicans [2] was 46.3 µM; with MIA PaCa-2 [3], 8.2 µM.
